# Assay outcomes (PubChem BioAssay)
# This excerpt belongs to a sample that is enriched for hits.
# PGC1a acetyl up = raises PGC1a acetylation signal in U2OS cells; activation, % at 15.6 µM; U2OS PGC1a acetylation AlphaScreen, overnight; hit rate 0.21% among 350,000;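 active = every replicate reaching activation of at least 50%, whatever the mean replicate activation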;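 also: hits raise the AlphaScreen acetylation signal above neutral controls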
#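 System – flag-PGC1a/GCN5 U2OS cells · Quantity – 7000 U2OS cells per well · Signal – AlphaScreen proximity luminescence, anti-acetyl-lysine antibody · Schedule – overnight compound treatment, 37 °C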
# * = called active by the depositor.
SMILES,PGC1a acetyl up
CC(NC1c2ccccc2-c2ccccc21)c1ccccc1 (stereo not drawn),-40.1
CN(C)c1ccc(/C=N/N=C2/NC(=O)/C(=C/c3ccc([N+](=O)[O-])cc3)S2)cc1,80.6*
O=C(N/N=C/c1ccc(F)cc1)c1c(O)c2ccccc2[nH]c1=O,-45.2
C[C@@H]1CN([C@H](C)CO)C(=O)c2cccc(NC(=O)c3nc4ccccc4s3)c2O[C@@H]1CN(C)CC1CCCCC1,-59.1
O=C(COC(=O)c1ccccc1C(=O)c1ccc(Cl)c([N+](=O)[O-])c1)NC1CCCCCC1,160.2*
CCS(=O)(=O)c1ccc(O)c(NC(=O)COc2ccc(Br)cc2)c1,-96.8
NCCCCCC(=O)O,-51.2
O=C(CC1SC(=NCc2ccccc2)NC1=O)Nc1ccccc1 (stereo not drawn),98.6*
Cc1ccc2c(Cl)cc(Cl)c(OCc3c(C)noc3C)c2n1,-44.6
CC(C)c1ccc(NC(=O)c2n[nH]c(=O)c3ccccc23)cc1,-108.0
O=C(OCCCN1CCCCC1)c1ccc(O)cc1,-45.9
CC(C)c1ccc(NC(=O)CCNS(=O)(=O)c2cccc3nonc23)cc1,53.0*
COc1cc(CN2CCN(Cc3ccccc3C(F)(F)F)CC2)cc(OC)c1OC,-63.3
CCC(=O)Nc1cccc(C(=O)/C=C/c2ccccc2)c1,-40.6
Cc1cc(C2=NNC(=NCCc3ccccc3)SC2)c(C)n1-c1c(C)n(C)n(-c2ccccc2)c1=O,-62.9
O=C(N/N=C/C(Br)=C/c1ccccc1)c1cccs1,166.4*
O=C(c1ccccc1)C1OC1C(=O)c1ccccc1 (stereo not drawn),76.7*
CSCC(=O)N1CCCC(CO)(Cc2ccccc2C)C1 (stereo not drawn),-109.0
O=C(CNc1cccc2ccccc12)N/N=C/C(Br)=C/c1ccccc1,213.4*
COc1ccc(S(=O)(=O)N(C)C[C@@H]2Oc3cc(C#CC4CC4)ccc3S(=O)(=O)N([C@@H](C)CO)C[C@@H]2C)cc1,136.3*
O=C1NC2(CCC3(CC2)OCCO3)NN1c1ccccc1,-51.0
C[C@@H]1CN([C@@H](C)CO)C(=O)CCCn2cc(nn2)CO[C@H]1CN(C)Cc1ccc2c(c1)OCO2,-59.5
COc1cccc(N2CCN(c3ncnc4c3[nH]c3ccc(F)cc34)CC2C)c1 (stereo not drawn),-76.9
O=c1c2c3c(sc2n2cnnc2n1Cc1ccccc1)CN(Cc1ccccc1)CC3,72.6*
C[C@H](NC(=O)C[C@H]1CC[C@@H](NC(=O)C2CC2)[C@H](CO)O1)c1ccccc1,-51.7
SMILES,PGC1a acetyl up
COc1ccc(Cl)cc1NC(=O)CN1CCC(n2nnc3cc(C)ccc32)CC1,-51.5
CS(=O)(=O)c1ncc(Cl)c(C(=O)Nc2ccc(N3CCOCC3)cc2)n1,80.9*
O=C(OCn1ncc(Cl)c(Cl)c1=O)c1ccc(C(F)(F)F)cc1,154.5*
O=C(NCc1cccnc1)/C(=C/c1ccc(-c2ccc(Cl)cc2)o1)S(=O)(=O)c1ccccc1,359.7*
COc1ccc(-c2cnc3c(c2)C(=O)N([C@H](C)CO)C[C@H](C)[C@@H](CN(C)C(=O)C2CC2)O3)cc1,-111.1
COc1cccc(-c2ccc(C3[C@@H]4CN(Cc5cccc(F)c5)C[C@H]3N4)cc2)c1 (stereo partly drawn),-97.5
CCN(CCCNC(=O)CN(C)S(=O)(=O)c1cccc2nsnc12)c1ccccc1,88.6*
C[C@H]1CN([C@@H](C)CO)S(=O)(=O)c2ccc(Br)cc2O[C@@H]1CN(C)S(=O)(=O)c1ccccc1F,64.4*
CCOC(=O)C1=C(Nc2ccccc2)OCC1=O,-46.5
O=S(=O)(c1ccc(Cl)cc1)c1snnc1-c1ccccc1,-41.8
CC(c1ccccc1)C1CC(=O)N(c2ccc([N+](=O)[O-])cc2)C1=O (stereo not drawn),-40.9
O=C(CCl)NCc1cc(-c2ccc(Cl)cc2)no1,51.9*
O=C(NCc1ccccc1)C1Cc2c(-c3ccc4c(c3)OCO4)ccnc2O1 (stereo not drawn),133.2*
CN(C)CCNC(=O)c1cccc2c(-c3ccc(F)c(F)c3)coc12,78.1*
CC(C)c1ccc(NC(=O)c2ccc3c(c2)CCN3S(C)(=O)=O)cc1,-81.9
COc1ccc(Oc2c(Cl)cnn(-c3ccc(F)cc3)c2=O)cc1,81.4*
COc1ccccc1CNS(=O)(=O)c1cc(C)ccc1OC,-43.2
CCOc1cc(/C=N/N=C(N)N)ccc1OCc1ccc(Cl)cc1,-55.7
CC1CCCCN1C(=O)CN(C)S(=O)(=O)c1cccc2nsnc12 (stereo not drawn),-41.6
O=C(Nc1nc(-c2ccccn2)cs1)c1ccccc1-n1cnnn1,-43.0
CC(=O)Nc1ccc(NC2=C/C(=N/S(=O)(=O)c3cccs3)c3ccccc3C2=O)cc1,-70.4
O=C(NCc1ccco1)c1scc2c1OCCO2,-50.0
C[C@@H]1CN([C@H](C)CO)C(=O)c2cc(C#CC3CC3)cnc2O[C@H]1CN(C)C(=O)Nc1ccc(F)cc1,-40.7
